Measured values of several laboratories.
Protocols differ between the studies behind these lines.
Cell line: PC-3
Observed: cell growth or viability

Structure (SMILES) | technique | concentration | inhibition
O=C(CN1C(=O)/C(=C/c2ccccc2)SC1=S)Nc1ccccc1 | MTT | 10 µM | 43.8%
O=C(Nc1cccc(Cc2ccccc2)c1)C1CCCN(C(=O)c2cc(C(F)(F)F)cc(C(F)(F)F)c2)C1 (stereo not drawn) | WST-1 | 100 µM | 0%
O=C(CN1C(=O)/C(=C/c2ccc(Cl)cc2)SC1=S)Nc1ccccc1 | MTT | 10 µM | 32.3%
O=C1Nc2ccccc2C1=NNc1nnc2n1N=C(c1ccccc1)CS2 | SRB | 10 µM | 20%
COc1cc(CNC(=O)CCCC/C=C/C(C)C)ccc1O | SRB | 10 µM | 19%
COC(=O)c1cc(-c2cccc(NC(=O)C3CCCN(C(=O)c4cc(C(F)(F)F)cc(C(F)(F)F)c4)C3)c2)co1 (stereo not drawn) | WST-1 | 100 µM | 0%
COc1ccc(C(=O)/C=C/c2cc3c(cc2Br)OCO3)cc1S(N)(=O)=O | SRB | 10 µM | 98%
O=C(CN1C(=O)/C(=C/C2CC2)SC1=S)Nc1ccccc1 | MTT | 10 µM | 24.1%
O=C(Nc1cccc(-c2ccco2)c1)C1CCCN(C(=O)c2cc(C(F)(F)F)cc(C(F)(F)F)c2)C1 (stereo not drawn) | WST-1 | 100 µM | 0%
COc1ccc(C(=O)/C=C/c2ccccc2Br)cc1S(N)(=O)=O | SRB | 10 µM | 79%
O=C(CN1C(=O)/C(=C/c2ccc([N+](=O)[O-])cc2)SC1=S)Nc1ccccc1 | MTT | 10 µM | 16.6%
COc1ccc(C(=O)/C=C/c2cccc(Cl)c2)cc1S(N)(=O)=O | SRB | 10 µM | 68%
CC(=O)c1cccc(NC(=O)C2CCCN(C(=O)c3cc(C(F)(F)F)cc(C(F)(F)F)c3)C2)c1 (stereo not drawn) | WST-1 | 100 µM | 0%
O=C(CN1C(=O)/C(=C/c2ccc(F)cc2)SC1=S)Nc1ccccc1 | MTT | 10 µM | 27.7%
COc1ccc(C(=O)/C=C/c2c(F)cccc2Cl)cc1S(N)(=O)=O | SRB | 10 µM | 81%
